Test results as given in ChEMBL document CHEMBL4017529, “Rational Design of Selective Adenine-Based Scaffolds for Inactivation of Bacterial Histidine Kinases” (J Med Chem, 2017).
The source made the active and inactive calls. The calls are words filed in the database; no cut-off is given here.

Tests used:
[1] = tested on: Thermotoga maritima; test: Induction of Thermotoga maritima His-tagged HK853 aggregation expressed in Escherichia coli BL21(DE3)pLysS Rosetta at >= […] after 30 mins by PAGE analysis
[2] = tested on: Thermotoga maritima; test: Induction of Thermotoga maritima His-tagged HK853 expressed in Escherichia coli BL21(DE3)pLysS Rosetta aggregation at 100 uM after 30 mins by PAGE analysis
Method in brief: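 Samples were run on 7.5% native-PAGE and silver stained. Aggregation was scored as loss of the dimeric HK853 band. NH125 served as positive aggregation control.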

[3] = Inhibition of BODIPY-FL-ATPgammaS binding to Thermotoga maritima His-tagged HK853 expressed in Escherichia coli BL21(DE3)pLysS Rosetta preincubated for 30 mins followed by 1 hr incubation by SDS-PAGE in-gel fluorescence assay
[4] = tested on: Thermotoga maritima; test: Binding affinity to Thermotoga maritima His-tagged HK853 D411A mutant expressed in Escherichia coli BL21(DE3)pLysS Rosetta assessed as change in melting temperature at 1 mM by SYPRO orange dye based differential scanning fluorimetric analysis
[5] = tested on: Thermotoga maritima; test: Binding affinity to wild type Thermotoga maritima His-tagged HK853 expressed in Escherichia coli BL21(DE3)pLysS Rosetta assessed as change in melting temperature at 1 mM by SYPRO orange dye based differential scanning fluorimetric analysis
Method in brief: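 Wild-type HK853 at 2–5 µM final in reaction buffer, with SYPRO orange at 5x final. Compound was added at 1 mM final from a 25 mM DMSO stock; the control got DMSO alone. Reactions were 25 µL, made up on ice. Melt ran 20–95 °C at 1 °C min⁻¹ with HEX-filter fluorescence. Tm came from the melt curves, and ΔTm was taken against the control.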

[6] = Selectivity ratio of IC50 for human full length C-terminal His-tagged Hsp90 alpha expressed in Escherichia coli to IC50 for Thermotoga maritima His-tagged HK853 expressed in Escherichia coli BL21(DE3)pLysS Rosetta
[7] = biological target: T1, Heat shock protein HSP 90-alpha (Homo sapiens, UniProt P07900); test: Inhibition of full length human C-terminal His-tagged Hsp90 alpha expressed in Escherichia coli at […] by fluorescence polarization assay relative to control
[8] = tested on: Thermotoga maritima; test: Inhibition of ATPgammaS-BODIPY binding to Thermotoga maritima His-tagged HK853 expressed in Escherichia coli BL21(DE3)pLysS Rosetta at […] preincubated for 30 mins prior to ATPgammaS-BODIPY addition measured after 1 hr by […] SDS-PAGE analysis
[9] = tested on: Thermotoga maritima; test: Induction of Thermotoga maritima His-tagged HK853 expressed in Escherichia coli BL21(DE3)pLysS Rosetta aggregation at […] after 30 mins by PAGE analysis
[10] = biological target: T1, Heat shock protein HSP 90-alpha; test: Inhibition of full length human C-terminal His-tagged Hsp90 alpha expressed in Escherichia coli by fluorescence polarization assay

With `c1ccc(Nc2ncnc3[nH]cnc23)cc1` the Activity [1] was “inactive”.
With `COc1ccc(OC)c(NC(=O)CSc2ncnc3[nH]cnc23)c1` the Activity [2] was “Active”.
For `Clc1c(CSc2ncnc3[nH]cnc23)ccc2c1OCO2`, the Activity [2] was “Active”.
For `FC(F)(F)c1cccnc1N1CCN(c2[nH]cnc3ncnc2-3)CC1`, the Activity [2] was “Active”.
With `Brc1ccc(CSc2[nH]cnc3ncnc2-3)cc1` the Activity [2] was “Active”.
With `Nc1ncnc2c1ncn2[C@@H]1O[C@H](COP(=O)(O)O)[C@@H](O)[C@H]1O` [ADENOSINE PHOSPHATE] the IC50 [3] was 1030 µM.
In the case of `Nc1ncnc2c1ncn2[C@@H]1O[C@H](COP(=O)(O)OP(=O)(O)O)[C@@H](O)[C@H]1O` [ADENOSINE DIPHOSPHATE], the ΔTm [4] is reported as < 2 °C, the ΔTm [5] is reported as 10 °C and the IC50 [3] is reported as 2.4 µM.
In the case of `CCCN(CCC)c1[nH]cnc2ncnc1-2`, the ΔTm [4] is reported as < 2 °C, the ΔTm [5] is reported as 10 °C and the Ratio IC50 [6] is reported as 10 to 2000. For the same molecule, the inhibition [7] was > 45%.
In the case of `CC[C@@H](Nc1ncnc2nc[nH]c12)c1nc2cccc(F)c2c(=O)n1-c1ccccc1`, the inhibition [8] is reported as “inactive”.
In the case of `Cc1ccccc1OCn1cnc2c(N)ncnc21`, the Activity [2] is reported as “Active”.
Work on `CC1CC(Nc2ncnc3[nH]cnc23)CC(C)(C)C1` (centres undefined) yielded a Ratio IC50 [6] of 10 to 2000.
In the case of `c1ccc(CCNc2ncnc3[nH]cnc23)cc1`, the inhibition [7] is reported as > 45%.
For `Brc1cccc(CSc2ncnc3[nH]cnc23)c1`, the Activity [2] was “Active”.
With `Clc1ccccc1CSc1ncnc2[nH]cnc12` the Activity [2] was “Active”.
For `CC1CCN(c2ncnc3[nH]cnc23)CC1`, the Activity [2] was “Active”.
In the case of `C=CC(=O)N1CCC[C@H](n2nc(-c3ccc(Oc4ccccc4)cc3)c3c(N)ncnc32)C1`, the inhibition [8] is reported as “inactive”.
With `Nc1ncnc2c1ncn2CCN1CCOCC1` the Activity [2] was “Active”.
For `Cn1cnc2c(N)nc(Cl)nc21`, the Activity [9] was “inactive”, the IC50 [10] was > 1.25 mM and the Ratio IC50 [6] was 10 to 2000. The inhibition [7] was > 45%.
`Nc1ncnc2c1ncn2[C@@H]1O[C@H](COP(=O)(O)OP(=O)(O)OP(=O)(O)O)[C@@H](O)[C@H]1O` [ADENOSINE TRIPHOSPHATE] gave an IC50 [3] of 27 µM.
For `C=CCSc1ncnc2[nH]cnc12`, the Activity [2] was “Active”.
In the case of `Clc1ccc(CSc2[nH]cnc3ncnc2-3)cc1`, the Activity [2] is reported as “Active”.
For `Nc1nc(Cl)nc2c1ncn2[C@@H]1O[C@H](CO)[C@@H](O)[C@H]1O`, the inhibition [7] was > 45%.
In the case of `c1ccc(N2CCN(c3ncnc4[nH]cnc34)CC2)nc1`, the Activity [2] is reported as “Active”.
In the case of `c1ccc(CSc2ncnc3[nH]cnc23)cc1`, the Activity [2] is reported as “Active”.
With `NS(=O)(=O)c1ccc(CCNc2ncnc3[nH]cnc23)cc1` the Activity [2] was “Active”.
In the case of `COc1ccccc1N1CCN(c2[nH]cnc3ncnc2-3)CC1`, the Activity [2] is reported as “Active”.
